Shown are actives, neighbours in structure and some others; about 2.5% of the full set was active somewhere.
ABHD4 inh: ABHD4 (mouse) inhibition, primary FP screen. inhibition, % at 8.92 µM. Q8VD66. actives 0.54% (n = 370,000). AID 720543. purified mABHD4, FP-Rh probe fluorescence polarization;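 active = inhibition exceeding the mean over every tested compound plus 3 SD, cut at about 30% in these data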;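 note: 0% = plate median of compound wells and 100% = S159A mutant with DMSO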
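Assay system: Wild-type mouse ABHD4 protein | Medium: HEPES pH 7.0 buffer, 150 mM NaCl, 0.01% Pluronic F-127 | Incubation: Enzyme–compound pre-incubation 45 min, then probe 60 min, both 25 °C | Technique: Fluorescence polarization with parallel and perpendicular emission, 525/598 nm | Evaluation: % inhibition of FP-Rh probe binding versus controls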
SIAE primary: blocks human sialic acid acetylesterase; Q9HAT2; SIAE FP-Rh probe binding, fluorescence polarization; inhibition, % at 9.66 µM; actives 0.69% (n = 370,000); AID 1053197;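 active = inhibition above a cutoff: mean of compounds within the control limits plus 3 SD of those, cut at about 17% in these data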;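 note: 0% = plate median of compound wells and 100% = probe without SIAE protein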
PRMT1 FP inh: inhibitors of human PRMT1; Q99873; recombinant PRMT1, activity-based probe fluorescence polarization; inhibition, % at 2.79 µM; actives 1.3% (n = 370,000);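 active = inhibition above about 21% made by adding two undisclosed values, limit read from the data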
HTRA1 inh: inhibitors of human serine peptidase HTRA1. actives 0.5% (n = 340,000). AID 504803. inhibition, % at 5.96 µM. Q92743. recombinant HTRA1, FP-rhodamine activity-based probe, fluorescence polarization; in the data active = inhibition above about 36%;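 note: 0% = enzyme with DMSO and 100% = wells lacking enzyme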
Target sequence (Q92743 whole entry, looked up): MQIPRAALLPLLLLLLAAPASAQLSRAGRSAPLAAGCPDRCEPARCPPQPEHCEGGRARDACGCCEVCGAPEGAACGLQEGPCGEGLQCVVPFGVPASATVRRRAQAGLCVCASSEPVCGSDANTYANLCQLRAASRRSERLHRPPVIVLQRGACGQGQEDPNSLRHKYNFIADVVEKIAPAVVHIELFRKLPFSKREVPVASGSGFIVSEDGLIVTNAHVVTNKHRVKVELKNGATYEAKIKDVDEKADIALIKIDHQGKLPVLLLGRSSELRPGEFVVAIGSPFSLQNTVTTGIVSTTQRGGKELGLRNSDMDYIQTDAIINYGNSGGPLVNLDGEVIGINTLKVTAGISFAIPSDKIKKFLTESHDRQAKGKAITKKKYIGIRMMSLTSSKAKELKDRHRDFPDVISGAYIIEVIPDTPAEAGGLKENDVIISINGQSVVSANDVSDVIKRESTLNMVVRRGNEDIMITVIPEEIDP
TCR-CD3 inh: inhibitors of human TCR-CD3 interaction; TAMRA-labeled TCR probe fluorescence, biochemical; inhibition, % at 9.4 µM; actives 0.37% (n = 360,000); AID 651800; in the data active = inhibition above about 19%;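 note: recombinant mutant TCR 2C K166C tagged with TAMRA read by polarization; 0% = receptor in buffer alone and 100% = receptor with positive control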
HTRA1 conf: HTRA1 (human) inhibition, confirmation. shares compounds with HTRA1 inh. recombinant HTRA1, FP-rhodamine activity-based probe, fluorescence polarization. inhibition, % at 5.96 µM. actives 66% (n = 1,600);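 active = mean inhibition over three repeats above a set limit taken from the earlier primary screen, cut at about 37% in these data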;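 note: 0% = HTRA1 with DMSO and 100% = wells lacking HTRA1; inhibitors block probe binding so polarization drops and inhibition rises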
* hit, by the source's call; / = not tested or not shown.

SMILES	ABHD4 inh	SIAE primary	PRMT1 FP inh	HTRA1 inh	TCR-CD3 inh	HTRA1 conf
Oc1c(Cl)cc(CN2CCOCC2)c2cccnc12	6	6	3	41*	9	31
C[C@H](O)[C@@H]1CN2CCc3c([nH]c4c(-c5ccc6c(c5)OCO6)cccc34)[C@@H]2C[C@@H]1N(C)C(=S)NCCc1ccccc1	-11	0	-4	/	/	/
CCCCCC/C(C)=C1/SC(=S)NC1=O	-12	-2	19	-36	-7	/
COc1cccc(CNc2ccc(N3CCCCC3)cc2)c1OC	25	10	2	59*	-5	7
O=C1C(Cl)=C(N2CCCCC2)C(=O)C(Cl)=C1c1cnc(N2CCCCC2)s1	/	/	/	71*	/	17
CN1C/C(=C/c2ccccc2)N2C(=O)C[C@@H](c3ccccc3)N=C12	9	-1	3	/	/	/
CCN(CC)c1ccc(N=Cc2ccccc2[N+](=O)[O-])cc1	47*	12	20	53*	13	146*
COc1ccc(S[C@]2(C(=O)N3CCCC3)CC(=O)N(c3ccccc3OC)[C@@H]2c2ccc(OC)cc2)cc1	1	2	1	/	/	/
CN1CCN(c2cc(-c3cc(O)c4ncccc4c3)ccn2)CC1	19	4	1	47*	-6	62*
O=C(N/N=C/c1ccc([N+](=O)[O-])cc1)c1cccs1	0	-6	-1	/	-4	/
COC(=O)CCC(=O)OC1(C)C(=O)C2=CN(c3ccccc3)C(c3ccc(OC)cc3)=CC2=C(Br)C1=O (stereo unspecified)	23	8	8	47*	3	48*
O=C(NCCc1ccccc1)OCc1cn(Cc2cc(F)ccc2F)nn1	0	-4	1	/	/	/
Cc1cccc(N=Nc2ccc(O)c3ncccc23)c1	25	8	1	59*	6	64*
Cc1ccsc1C=Nc1ccc(O)cc1	/	/	/	51*	/	15
COc1c(Br)cc(/C=N/n2c(-c3ccccc3)n[nH]c2=S)c(O)c1Br	25	7	10	74*	10	30
O=S(=O)(O)c1cccc2c(N=Nc3ccc(O)c4ncccc34)cccc12	/	/	/	71*	/	75*
Cc1nn(-c2ccccc2)c(N2CCCC2)c1/C=N/NC(=S)Nc1ccc(F)cc1	20	11	0	-10	-5	/
CN1CCN(Cc2cc(COCc3ccccc3)c3cccnc3c2O)CC1	-2	6	-3	50*	-2	87*
Cc1ccc(-c2nn(-c3ccccc3)cc2C(=O)N2CCOCC2)cc1	-1	5	-4	36*	7	-5
O=C1CCCC2=C1C(c1ccc(Cl)cc1)C1C(=O)c3ccccc3C1=N2 (stereo unspecified)	29	-3	11	38*	5	31
Cc1cc2ccccn2c1C(=O)c1cc([N+](=O)[O-])cc([N+](=O)[O-])c1	2	3	1	3	-4	/
Nc1nc(=S)c2[nH]c(=S)[nH]c2[nH]1	3	5	14	5	3	/
Cc1nc2ccccn2c1C(O)(c1ccccc1)c1ccccc1	0	0	3	/	/	/
COC(=O)CCC(=O)OC1(C)C(=O)C2=CN(CCc3c[nH]c4ccccc34)C(c3ccc(OC)cc3)=CC2=C(Br)C1=O (stereo unspecified)	/	/	/	32	/	/
Cc1nn(-c2ccccc2)c(C)c1C=NNC(=O)CSc1nc2ccccc2n1C	-3	0	6	/	/	/
SMILES	ABHD4 inh	SIAE primary	PRMT1 FP inh	HTRA1 inh	TCR-CD3 inh	HTRA1 conf
Cc1ccc(-n2c(C)cc(-c3csc(N)n3)c2C)cc1	18	9	18	52*	-2	50*
CC(=O)Oc1ccc2c(=O)c(-c3ccccc3)coc2c1	1	-2	-1	-3	4	/
COC(=O)C1CN(Cc2cn(Cc3ccc(OC)cc3)nn2)CCS(=O)(=O)N1Cc1ccc(Cl)cc1 (stereo unspecified)	-3	-2	1	/	/	/
O=C(/C=C/c1ccccc1)Nc1cccc(C(=O)NCCc2ccccc2)c1	-17	-12	-4	-22	9	/
COc1cccc(/C=N/NC(=O)c2c(C)nc3ccc(Br)cn23)c1O	/	/	/	54*	/	52*
COC(=O)CCC(=O)OC1(C)C(=O)C2=CN(CC3CC3)C(c3ccc(OC)cc3)=CC2=C(Br)C1=O (stereo unspecified)	/	/	/	50*	/	46*
CCn1c2ccccc2c2c3ncc4cccn4c3ccc21	9	-28	7	47*	1	-17
O=C(COC(=O)C1=COCCO1)Nc1ccccc1	-11	-3	2	3	-7	/
COc1ccccc1CNc1ccc(N2CCCCC2)cc1	/	/	/	57*	/	14
O=C(NCCc1ccccc1)OCc1cn(Cc2ccc(F)cc2)nn1	2	1	-3	/	/	/
O=C(/C=C/c1ccc(Cl)cc1Cl)c1ccc[nH]1	-18	-4	-1	-19	4	/
Cc1ccccc1C1CCC2(CCC(=O)N2CC[C@@H](O)c2ccccc2)CC1 (stereo partly specified)	6	-2	5	/	/	/
COc1ccc2cc(C(=O)CS(=O)(=O)c3ccc(Cl)cc3)c(=O)oc2c1	14	5	0	/	2	/
O=C(O)c1ccccc1C(=O)NCc1ccccc1	1	2	-3	6	2	/
C[C@@H](CSc1ccc(Br)cc1)CN1CC[C@H](O)CCC1=O	3	2	0	0	4	/
CC(C)Oc1ccc(C(=O)CCN2CCOCC2)cc1	9	1	10	1	3	/
COc1cccc(/C=N/NC(=O)c2nc(-c3ccccc3)cc(-c3ccccc3)n2)c1O	2	3	-5	43*	5	57*
COc1cccc(/C=N/NC(=O)N/N=C/c2cccc(OC)c2O)c1O	14	14	1	60*	5	85*
O=C(Oc1c(Cl)cc(Cl)c2cccnc12)c1cccc([N+](=O)[O-])c1	/	/	/	55*	/	40*
O=C(NC1CCCCN(Cc2cccc(C(F)(F)F)c2)C1=O)c1ccc(COc2ccccc2)cc1 (stereo unspecified)	-12	-6	0	/	/	/
O=C(CCCN1C(=O)/C(=C\c2ccco2)SC1=S)Nc1ccc2ccccc2c1	-18	-1	4	-21	-10	/

Screening results as filed in PubChem.
